Sampled rows, rich in hits. Any-hit rate of the full collection: about 3.1%.
hERG protect – hERG rescue from dofetilide block, primary screen, cell-based, CHO-hERG, FluxOR thallium flux, dofetilide IC70 | Voltage-gated inwardly rectifying potassium channel KCNH2 (Homo sapiens), Q12809 | dofetilide IC70 present | activation (rescue from dofetilide block), less the hit threshold, % at 10 µM | actives 0.51% (n = 310,000) | AID 1511, 2009;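 active = activation above the mean of controls blocked by dofetilide plus 5 SD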;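 note: thallium influx through hERG after potassium depolarization seen as dye fluorescence rise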
KCNK3 inh – human KCNK3 channel inhibitors, primary screen, CHO cells, FluxOR thallium flux, B-score; B-score at 10 µM; FluxOR fluorescence; active compounds read low; actives 0.84% (n = 340,000);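 active = B-score under library mean minus 4 SD, starting fluorescence ratio at most library mean plus 5 SD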;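 note: more negative B-score means stronger inhibition of thallium flux through KCNK3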
KCNQ1 block – inhibitors of human KCNQ1 channel, primary screen, cell-based, thallium flux, high-throughput | B-score at 10 µM | AID 2642, 2010 | actives 1.3% (n = 310,000) | Potassium voltage-gated channel subfamily KQT member 1 (Homo sapiens), P51787 | CHO-K1 KCNQ1, FluxOR thallium flux fluorescence; active compounds read high;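 active = compounds whose thallium flux B-score, printed positive for inhibition, exceeds three library SD while starting fluorescence stays within three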;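 note: channel opened by potassium depolarization with thallium stimulus after 20 min compound exposure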
KCNQ1 pot – potentiators or activators of KCNQ1 channel, primary screen, cell-based, thallium flux, high-throughput. Potassium voltage-gated channel subfamily KQT member 1 (Homo sapiens), P51787. CHO-K1 KCNQ1, thallium flux FluxOR fluorescence; active compounds read high. B-score at 10 µM. actives 0.35% (n = 310,000);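 active = fluorescence ratio B-score, a plate-corrected score, at least three library SD, with initial intensity B-score within 5 SD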
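assay system = CHO-K1 cells stably expressing KCNQ1 | medium = assay buffer, equal DMSO in all wells | timing = 37 °C overnight plating, 90-min dark dye load, 20-min compound pretreatment | measured by = kinetic FluxOR thallium fluorescence, 10-s 1-Hz baseline, 110-s post-stimulus read | measure = fluorescence change relative to baseline, converted to B score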
KCNK9 inh – KCNK9 potassium channel inhibitors, primary screen, HEK293 cells, thallium flux | B-score at 10 µM | AID 488922, 2010 | FluxOR thallium flux fluorescence; active compounds read low | actives 1.2% (n = 310,000) | Potassium channel subfamily K member 9 (Homo sapiens), Q9NPC2;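 active = ratio B-score over 3 SD below the library mean, with starting fluorescence within 5 SD of its mean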;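 note: negative B-score means less thallium flux so channel inhibition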
KCNQ1 block val – KCNQ1 potassium channel inhibitors, confirmation, cell-based, Tl flux, duplicate; shares compounds with KCNQ1 block; KCNQ1 cell line, FluxOR thallium flux fluorescence; inhibition, % at 10 µM; actives 93% (n = 1,600); AID 588353, 2011;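 active = primary screen active, with duplicate mean exceeding buffer control mean plus 3 SD of buffer wells, cut at about 28% in these data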;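 note: 0% = buffer control ratio and 100% = XE991 inhibitor control ratio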
CHO KCNQ1 ctr – thallium flux effects in parental CHO cells, counter-screen for KCNQ1 inhibitor project, cell-based, Tl flux; shares compounds with KCNQ1 block; parental CHO-K1, FluxOR thallium flux fluorescence ratio; active compounds read low; zero means no signal rise above baseline; fluorescence ratio (Tl flux) at 10 µM; actives 21% (n = 1,600); AID 588366, 2011;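 active = mean of duplicate thallium-flux fluorescence ratios in parental host cells more than 5 SD below the buffer control mean, cut at about 0.38 in these data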;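 note: ratio is peak minus minimum fluorescence divided by baseline fluorescence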
KCNQ1 ephys val – KCNQ1 channel inhibitors, confirmation, orthogonal assay, cell-based, automated electrophysiology | actives 20% (n = 490) | calls only at 10 µM | KCNQ1-CHO cells, automated patch clamp current | shares compounds with KCNQ1 block;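 active = KCNQ1 current drop exceeding 3 SD of negative control wells, seen in both duplicate runs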;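 note: steady state current during a 2 s step from -80 to +40 mV; negative values mean current inhibition and positive values mean potentiation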
KCNQ2 spec – KCNQ2 channel inhibition, selectivity assay for KCNQ1 inhibitor project, cell-based; shares compounds with KCNQ1 block; KCNQ2 cells, FluxOR thallium flux fluorescence; inhibition, % at 10 µM; actives 71% (n = 1,600); AID 651746, 2012;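 active = mean percent inhibition of the KCNQ2 thallium signal more than 5 SD above the buffer-only control wells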;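 note: KCNQ2 expressed in CHO cells; 0% = buffer control wells and 100% = XE-991 inhibitor control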
KCNQ1-KCNE1 inh – KCNQ1/KCNE1 channel inhibition, selectivity assay for KCNQ1 inhibitor project, CHO-K1 cells, thallium flux, FluxOR | AID 652147, 2013 | inhibition, % at 10 µM | shares compounds with KCNQ1 block | actives 77% (n = 1,600) | FluxOR thallium flux fluorescence;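 active = mean percent inhibition of duplicate wells above the buffer-only control mean plus 3 SD of those controls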;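 note: 0% = buffer only wells and 100% = XE-991 inhibitor control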
Target sequence (P51787 whole entry, looked up): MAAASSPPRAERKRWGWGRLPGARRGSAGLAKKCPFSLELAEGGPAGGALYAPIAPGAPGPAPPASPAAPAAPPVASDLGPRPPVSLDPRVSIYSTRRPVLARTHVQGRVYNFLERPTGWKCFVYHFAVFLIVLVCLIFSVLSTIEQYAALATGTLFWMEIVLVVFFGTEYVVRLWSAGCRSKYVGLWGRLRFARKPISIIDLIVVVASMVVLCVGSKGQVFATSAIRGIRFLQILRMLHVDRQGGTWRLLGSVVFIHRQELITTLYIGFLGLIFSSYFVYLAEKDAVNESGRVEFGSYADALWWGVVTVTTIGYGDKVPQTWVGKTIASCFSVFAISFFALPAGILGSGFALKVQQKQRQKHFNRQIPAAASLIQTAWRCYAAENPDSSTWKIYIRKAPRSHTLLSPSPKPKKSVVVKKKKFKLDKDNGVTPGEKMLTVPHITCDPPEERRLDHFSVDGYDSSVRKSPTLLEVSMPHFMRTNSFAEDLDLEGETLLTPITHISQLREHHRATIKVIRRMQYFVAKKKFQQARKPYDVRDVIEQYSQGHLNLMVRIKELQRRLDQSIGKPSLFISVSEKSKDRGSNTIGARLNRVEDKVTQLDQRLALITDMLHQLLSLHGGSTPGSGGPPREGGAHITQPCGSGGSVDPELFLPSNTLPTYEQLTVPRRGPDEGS
Starred values were filed as active, the others as inactive.

How did COc1ccc(Cl)cc1NC(=O)Cc1c(F)cccc1Cl do in these assays?
hERG protect: -6; KCNK3 inh: inactive; KCNQ1 block: inactive; KCNQ1 pot: inactive; KCNK9 inh: inactive

What do the screens show for `CCC(=O)Nc1cccc(NC(=S)NC(=O)c2cccc(C)c2)c1`?
hERG protect: -11; KCNK3 inh: inactive; KCNQ1 block: inactive; KCNQ1 pot: inactive; KCNK9 inh: inactive

What do the screens show for `CCCCOc1[nH]c2nc(-c3ccco3)n(Cc3ccco3)c(=N)c2c1C#N`?
hERG protect: -17; KCNK3 inh: inactive; KCNQ1 block: 14*; KCNQ1 pot: inactive; KCNK9 inh: -7.2*; KCNQ1 block val: 76*; CHO KCNQ1 ctr: 0.5; KCNQ2 spec: 78%*; KCNQ1-KCNE1 inh: 81%*

Results for O=C(NCC1CCCO1)c1onc(CSc2cccc3ccccc23)c1C(=O)O (stereo not given) ?
hERG protect: -3; KCNK3 inh: inactive; KCNQ1 block: inactive; KCNQ1 pot: inactive; KCNK9 inh: inactive

Results for Cc1cc(S(=O)(=O)N2CCOCC2)ccc1OCC(=O)Nc1ccc(F)cc1F ?
hERG protect: -6; KCNK3 inh: inactive; KCNQ1 block: inactive; KCNQ1 pot: inactive; KCNK9 inh: inactive

What do the screens show for `Cc1nc(Sc2nnnn2C)c2c3c(sc2n1)CCC3`?
KCNK3 inh: inactive

How did FC(F)(F)c1cccc(NC(=S)NCC2COc3ccccc3O2)c1 (stereo not given) do in these assays?
hERG protect: -22; KCNK3 inh: inactive; KCNQ1 block: 7*; KCNQ1 pot: inactive; KCNK9 inh: inactive; KCNQ1 block val: 58*; CHO KCNQ1 ctr: 0.49; KCNQ2 spec: 65%*; KCNQ1-KCNE1 inh: 44%*

How did CCn1nc(NC(=O)c2ccccc2)c2cc3cccc(C)c3nc21 do in these assays?
hERG protect: -13; KCNK3 inh: inactive; KCNQ1 block: 6*; KCNQ1 pot: inactive; KCNK9 inh: inactive; KCNQ1 block val: 152*; CHO KCNQ1 ctr: 0.47; KCNQ1 ephys val: inactive; KCNQ2 spec: inactive; KCNQ1-KCNE1 inh: 142%*

Results for O=C(c1cc(-c2ccccc2)nn1-c1ccccc1)N1CCN(S(=O)(=O)c2ccc(F)cc2)CC1 ?
hERG protect: -10; KCNK3 inh: inactive; KCNQ1 block: 6*; KCNQ1 pot: inactive; KCNK9 inh: inactive; KCNQ1 block val: 57*; CHO KCNQ1 ctr: 0.46; KCNQ2 spec: 81%*; KCNQ1-KCNE1 inh: 37%*

How did CCC(=O)Nc1ccccc1Oc1ccccc1 do in these assays?
hERG protect: 0; KCNK3 inh: inactive; KCNQ1 block: inactive; KCNQ1 pot: inactive; KCNK9 inh: inactive

How did Cc1ccc(CS(=O)(=O)Cc2ccc(C(=O)NC3CCCC3)o2)cc1 do in these assays?
hERG protect: -3; KCNK3 inh: inactive; KCNQ1 block: inactive; KCNQ1 pot: inactive; KCNK9 inh: inactive

What do the screens show for `c1ccc(-c2csc3ncnc(N4CCN(Cc5ccc6c(c5)OCO6)CC4)c23)cc1`?
hERG protect: -21; KCNK3 inh: inactive; KCNQ1 block: 6*; KCNQ1 pot: inactive; KCNK9 inh: inactive; KCNQ1 block val: 110*; CHO KCNQ1 ctr: 0.38; KCNQ1 ephys val: inactive; KCNQ2 spec: 113%*; KCNQ1-KCNE1 inh: 116%*

What do the screens show for `Nc1cc(S(=O)(=O)N2CCOCC2)ccc1Oc1cccc(Br)c1`?
KCNK3 inh: inactive

What do the screens show for `CCC(C)(C)c1ccc(OCC(=O)Nc2ccncc2)cc1`?
hERG protect: -23; KCNK3 inh: inactive; KCNQ1 block: 8*; KCNQ1 pot: inactive; KCNK9 inh: inactive; KCNQ1 block val: 138*; CHO KCNQ1 ctr: 0.44; KCNQ1 ephys val: inactive; KCNQ2 spec: 92%*; KCNQ1-KCNE1 inh: 72%*

What do the screens show for `Cc1cccc(C)c1NC(=S)NCCSc1ccc(Cl)cc1`?
hERG protect: -15; KCNK3 inh: inactive; KCNQ1 block: 6*; KCNQ1 pot: inactive; KCNK9 inh: inactive; KCNQ1 block val: 90*; CHO KCNQ1 ctr: 0.43; KCNQ1 ephys val: inactive; KCNQ2 spec: 110%*; KCNQ1-KCNE1 inh: 96%*

What do the screens show for `NCCC(=O)N1c2ccccc2Sc2ccc(Cl)cc21`?
hERG protect: -8; KCNK3 inh: inactive; KCNQ1 block: 7*; KCNQ1 pot: inactive; KCNK9 inh: inactive; KCNQ1 block val: 72*; CHO KCNQ1 ctr: 0.47; KCNQ2 spec: inactive; KCNQ1-KCNE1 inh: 62%*

What do the screens show for `CCc1nnc(NC(=O)COc2ccccc2[N+](=O)[O-])s1`?
hERG protect: 0; KCNK3 inh: inactive; KCNQ1 block: inactive; KCNQ1 pot: inactive; KCNK9 inh: inactive

Results for COC(=O)C1CCCCN1C(=O)c1cc(COc2cccc3cnccc23)on1 (stereo not given) ?
hERG protect: -22; KCNK3 inh: inactive; KCNQ1 block: 9*; KCNQ1 pot: inactive; KCNK9 inh: inactive; KCNQ1 block val: 25*; CHO KCNQ1 ctr: 0.57; KCNQ2 spec: 75%*; KCNQ1-KCNE1 inh: inactive

High-throughput results: PubChem BioAssay, Johns Hopkins Ion Channel Center
